Screens: PubChem, several laboratories
Hck Nef HTS = inhibitors of Nef-activated human Hck kinase, primary screen, biochemical, Z-Lyte FRET, 384-well, Hck-YEEI; inhibition, % at 20 µM; Tyrosine-protein kinase HCK (Homo sapiens), P08631; Recombinant Hck-YEEI plus Nef, Z-Lyte FRET kinase assay; hit rate 0.68% among 220,000;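 active = Hck-Nef kinase inhibition above about 50%, limit read from the data; inactive = inhibition below that limit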
Runt-CBFb FRET = inhibitors of RUNX1 Runt–CBFb binding, primary screen, biochemical, FRET, Cerulean-Runt, Venus-CBFb, uHTS. AID 1496, 2009. hit rate 0.46% among 220,000. Cerulean-Runt/Venus-CBFb FRET ratio 530/480, 1 h. inhibition, % at 20 µM;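 active = inhibition over about 50% at 20 µM in the single-dose screen, limit read from the data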
Target sequence (Q01196 whole entry, looked up): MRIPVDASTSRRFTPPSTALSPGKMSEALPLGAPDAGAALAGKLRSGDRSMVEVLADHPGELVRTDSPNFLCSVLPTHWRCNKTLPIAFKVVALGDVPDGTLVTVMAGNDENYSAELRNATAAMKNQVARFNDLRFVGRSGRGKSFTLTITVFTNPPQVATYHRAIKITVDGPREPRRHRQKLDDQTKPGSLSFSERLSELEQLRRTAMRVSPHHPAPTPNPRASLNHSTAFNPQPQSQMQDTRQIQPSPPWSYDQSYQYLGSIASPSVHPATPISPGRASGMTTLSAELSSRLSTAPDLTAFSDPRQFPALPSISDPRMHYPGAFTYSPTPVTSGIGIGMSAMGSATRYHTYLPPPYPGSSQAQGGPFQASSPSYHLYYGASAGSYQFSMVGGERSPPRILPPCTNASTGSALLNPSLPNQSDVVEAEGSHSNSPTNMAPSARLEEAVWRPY
Target sequence (Q13951 whole entry, looked up): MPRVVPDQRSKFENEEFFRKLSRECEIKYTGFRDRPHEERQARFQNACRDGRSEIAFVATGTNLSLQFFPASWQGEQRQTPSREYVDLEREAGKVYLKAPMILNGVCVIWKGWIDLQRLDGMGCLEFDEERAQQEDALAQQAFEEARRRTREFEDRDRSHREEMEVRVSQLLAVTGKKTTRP
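test system = Cerulean-tagged RUNX1 Runt domain (FRET donor) fusion protein | reagent = Venus-CBFb binding partner, 100 nM | incubation = protein complex preformed 1 h, compound exposure 1 h, room temperature, dark | detection = FRET fluorescence | read-out basis = loss of energy transfer signal | controls = 5 µM unlabeled CBFb as full-inhibition high control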
Tb hexokinase = Trypanosoma brucei hexokinase 1 inhibitors, primary screen, biochemical, G6PDH-coupled NADH absorbance, MLSCN library; recombinant TbHK1, G6PDH-coupled NADH A340; hit rate 0.11% among 220,000; inhibition, % at 10 µM; hexokinase 1 [Trypanosoma brucei]; AID 1430, 2008;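 active = inhibition of 50% or more in the single-dose primary screen; inactive = inhibition below 50%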
RanGTP-Imp inh = inhibitors of RanGTP-importin-beta interaction, primary screen, biochemical, FRET, CFP-Ran, YFP-importin-beta, homogeneous; cell-free CFP-Ran/YFP-importin-beta FRET ratio; Ran GTPase (GTP-bound) - importin-beta complex; inhibition, % (concentration not given with the values); hit rate 1.1% among 300,000;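 active = more than half of the replicate wells show a fall in the fluorescence ratio signal beyond about 16%, limit read from the data, passing the limit was not always enough; inconclusive = exactly half of the replicate wells pass the set limit; inactive = fewer than half of replicates pass the limit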
Runt-SMMHC FRET = inhibitors of RUNX1 Runt–CBFb-SMMHC binding, primary screen, biochemical, FRET, Cerulean-Runt, Venus-CBFb-SMMHC, uHTS | inhibition, % at 20 µM | hit rate 0.74% among 220,000 | Cerulean-Runt/Venus-CBFb-SMMHC FRET ratio 530/480, 1 h | Runt-related transcription factor 1 (Homo sapiens) + Core-binding factor subunit beta …;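 active = mean inhibition across duplicate retests at 20 µM reaching about 50%, limit read from the data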;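 also: inhibitors lower the FRET ratio by blocking Runt binding to CBFb-SMMHC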
Large screens that a line does not name were inactive. Compounds with a hit are over-represented: about 1.9% of the library has one in this group of screens.

Cc1ccc2nc3c(cc(C#N)c(=O)n3CC3CCCO3)c(=O)n2c1 (stereo not drawn)	Hck Nef HTS 189, Runt-CBFb FRET 52, Runt-SMMHC FRET 65 (no result: RanGTP-Imp inh)
S=C(NCCCN1CCOCC1)NC1CCCC1	none (no result: RanGTP-Imp inh)
O=C(O)CCC(=O)c1ccc2ccc3cccc4ccc1c2c34	Runt-SMMHC FRET 69.2
Cc1cc(C)nc(S/C=C/C(=O)c2ccccc2F)n1	none
c1ccc(-c2nnc(-c3ccccc3)o2)cc1	none (no result: Runt-CBFb FRET)
COc1ccc(-c2csc(N3CCN(S(=O)(=O)c4ccc5c(c4)NC(=O)CO5)CC3)n2)cc1	none (no result: Hck Nef HTS, Runt-CBFb FRET, Tb hexokinase, Runt-SMMHC FRET)
Cc1csc(NC(=O)c2cc(=O)[nH]c3ccccc23)n1	Runt-SMMHC FRET 68.8
CCOC(=O)c1cc2c(=O)n3ccccc3nc2n(CCCOC)c1=NC(=O)c1cccnc1	Runt-CBFb FRET 133.3, RanGTP-Imp inh 46.0, Runt-SMMHC FRET 87.6
N#CC1=C(N)N2C(=C(C#N)C13CCN(Cc1ccccc1)CC3)Nc1ccccc12	RanGTP-Imp inh 34
CCCCCCNc1c([N+](=O)[O-])c(=O)sc2ccccc12	RanGTP-Imp inh 147.2
COCCn1c(=N)c(S(=O)(=O)c2ccc(F)cc2)cc2c(=O)n3ccccc3nc21	RanGTP-Imp inh 160 (no result: Hck Nef HTS, Runt-CBFb FRET, Tb hexokinase, Runt-SMMHC FRET)
Cc1cc(OCC(=O)NCCc2ccc(Cl)cc2)c2c(C)cc(=O)oc2c1	none (no result: Hck Nef HTS, Runt-CBFb FRET, Tb hexokinase, Runt-SMMHC FRET)
Cc1c(CCC(=O)O)c(=O)oc2cc(OCc3ccccc3Br)ccc12	none (no result: Hck Nef HTS, Runt-CBFb FRET, Tb hexokinase, Runt-SMMHC FRET)
CCOc1ccc(CNC(c2ccccc2)c2ccccc2)cc1	RanGTP-Imp inh 33.3 (no result: Hck Nef HTS, Runt-CBFb FRET, Tb hexokinase, Runt-SMMHC FRET)
COc1ccc(OCCn2cc(/C=C(\C#N)C(=O)NCc3ccco3)c3ccccc32)cc1	RanGTP-Imp inh 71, Runt-SMMHC FRET 86
CCOC(=O)c1cc2c(=O)n3ccccc3nc2n(CCOC)c1=NC(=O)c1ccncc1	Runt-CBFb FRET 62.5, RanGTP-Imp inh 96.1, Runt-SMMHC FRET 62.6
COc1ccc2cc(C(N)=O)c(=Nc3ccc(C)cc3)oc2c1	none
COCCCn1c(C(=O)Nc2ccc3c(c2)OCO3)cc2c(=O)n3ccccc3nc21	none (no result: Hck Nef HTS, Runt-CBFb FRET, Tb hexokinase, Runt-SMMHC FRET)
COc1ccccc1N=c1oc2cc(O)ccc2cc1C(=O)NCC1CCCO1 (stereo not drawn)	Hck Nef HTS 72, RanGTP-Imp inh 174
Cc1ccc(-n2sc3ccccc3c2=O)cc1	Tb hexokinase 65.9, Runt-SMMHC FRET 52.5
O=S(=O)(O)c1ccc(N2N=C(c3ccccc3)CC2c2ccccc2)cc1 (stereo not drawn)	Hck Nef HTS 85, RanGTP-Imp inh inconclusive
Cc1cc(/C=C2\Cc3ccccc3C2=O)c(C)n1-c1ccccc1	RanGTP-Imp inh 23.5
CCNC(=O)NC(=O)COC(=O)c1ccccc1SCC(=O)NC(=O)NCC	Hck Nef HTS 109
O=C(CN(C(=O)c1csnn1)c1ccccc1F)NCc1ccc2c(c1)OCO2	none (no result: Hck Nef HTS, Runt-CBFb FRET, Tb hexokinase, Runt-SMMHC FRET)
O=C(NCc1ccncc1)C1CCCCC1	none
CC(=O)Nc1ccc(S(=O)(=O)N2CCN(C(=O)c3ncoc3-c3ccc(F)cc3)CC2)cc1	none (no result: Hck Nef HTS, Runt-CBFb FRET, Tb hexokinase, Runt-SMMHC FRET)
CCn1c2ccccc2c(=O)c2ccccc21	Hck Nef HTS 142, RanGTP-Imp inh 145, Runt-SMMHC FRET 91
CS(=O)(=O)N1CCN(c2ccc([N+](=O)[O-])c(NCc3ccccc3)c2)CC1	none
O=C(NC(Cc1ccccc1)C(=O)O)/C(=C/c1ccc(Cl)cc1)NC(=O)c1ccco1 (stereo not drawn)	none (no result: Hck Nef HTS, Runt-CBFb FRET, Tb hexokinase, Runt-SMMHC FRET)
C=CCOc1ccc(CN(C)CC(O)COc2cccc3ccccc23)cc1 (stereo not drawn)	none (no result: Hck Nef HTS, Runt-CBFb FRET, Tb hexokinase, Runt-SMMHC FRET)
CCN1CCN(C(=S)c2ccc(Cl)cc2)CC1	none
CCNC(=O)c1cc2c(=O)n3cccc(C)c3nc2n(CCc2ccccc2)c1=N	Hck Nef HTS 98, RanGTP-Imp inh 186, Runt-SMMHC FRET 62
Cc1cccc(N=c2oc3cc(O)ccc3cc2C(N)=O)c1	Hck Nef HTS 153, Runt-SMMHC FRET 79
Cc1ccc(-c2nc(SCC(=O)N(C)c3c(N)n(Cc4ccccc4)c(=O)[nH]c3=O)n[nH]2)cc1	none (no result: Hck Nef HTS, Runt-CBFb FRET, Tb hexokinase, Runt-SMMHC FRET)
Cc1ccc(C)c(NS(=O)(=O)c2cc(C(=O)NCc3ccccn3)ccc2C)c1	none (no result: Hck Nef HTS, Runt-CBFb FRET, Tb hexokinase, Runt-SMMHC FRET)
C=CCn1c(COc2ccccc2)nnc1SC(C)C(=O)N/N=C/c1cc(Cl)ccc1O (stereo not drawn)	none
Cc1ccc(C)c(OCCn2cc(/C=C(\C#N)C(=O)NCc3ccco3)c3ccccc32)c1	Runt-SMMHC FRET 63
COc1ccc(NC(=O)c2cc3c(=O)n(C)c4ccccc4c3n2C)cc1OC	none
CN1CCc2c(C#N)c(N3CCOCC3)nc(NCC3CCCO3)c2C1 (stereo not drawn)	RanGTP-Imp inh 70.5
CCOC(=O)C1=CN(C)C=C(C(=O)OCC)C1c1ccsc1	Runt-CBFb FRET 121.9, RanGTP-Imp inh 52.7, Runt-SMMHC FRET 98.7
N#Cc1c2c(c(-n3cnc4ccccc43)n3c1nc1ccccc13)CCC2	none (no result: Runt-CBFb FRET)
COC(=O)c1cc(S(=O)(=O)NCc2ccc(Br)cc2)c[nH]1	none (no result: Hck Nef HTS, Runt-CBFb FRET, Tb hexokinase, Runt-SMMHC FRET)
CCOC(=O)c1c(Nc2ccccc2)sc(/C=C2\C=Nc3ccccc32)c1O	RanGTP-Imp inh 42.6
COCCn1c(N)c(C(=O)NCC2CCCO2)c2nc3ccccc3nc21 (stereo not drawn)	Runt-CBFb FRET 70.3, RanGTP-Imp inh 94.4, Runt-SMMHC FRET 79.3
CC(C)c1cc(NCC2CCCO2)n2c(nc3ccccc32)c1C#N (stereo not drawn)	Hck Nef HTS 108
CCN1C=C(C(=O)OC)C(c2cccc(C)c2)C(C(=O)OC)=C1	Hck Nef HTS 66.3, Runt-SMMHC FRET 60.9
Cc1ccc(C(=O)O)cc1-c1ccc(/C=C2/NC(=O)N(c3ccccc3)C2=O)o1	RanGTP-Imp inh 19.8
CC(C)(C)OC(=O)CN1C(=O)S/C(=C\c2ccc(-c3cccc(C(=O)O)c3)o2)C1=O	RanGTP-Imp inh 34.5 (no result: Hck Nef HTS, Runt-CBFb FRET, Tb hexokinase, Runt-SMMHC FRET)
Cc1ccccc1NC(=O)c1cn2c(nc3ccccc32)c(C#N)c1C	Runt-SMMHC FRET 81.1
COc1ccccc1N1CCN(C(=O)c2ccc(N3CCCCS3(=O)=O)cc2)CC1	none (no result: Hck Nef HTS, Runt-CBFb FRET, Tb hexokinase, Runt-SMMHC FRET)
CNC(=S)Nc1cccc(C(C)=O)c1	Hck Nef HTS 72.6
COc1cc(S(=O)(=O)Nc2ccc3cn[nH]c3c2)ccc1Cl	none
COc1ccc2oc(=N)c(-c3nnc4n3CCCCC4)cc2c1	none
Cc1ccc(CNC(=O)c2cnc(-c3ccccn3)nc2C(F)(F)F)cc1	none
NC(=O)CC(NC(=O)Cc1cccc2ccccc12)c1ccc(NCC2CC2)c([N+](=O)[O-])c1 (stereo not drawn)	none
Cc1c(NC(=O)c2ccc3c(c2)C(=O)N(Cc2ccco2)C3=O)cccc1C(=O)O	none
O=C(/C=C/c1cccs1)NC1CC1	RanGTP-Imp inh 21.1
